Laboratory results from ChEMBL document CHEMBL4017509, “A Dual Modulator of Farnesoid X Receptor and Soluble Epoxide Hydrolase To Counter Nonalcoholic Steatohepatitis” (J Med Chem, 2017).
Activity calls are given as the source filed them. The rule behind the calls is not given here.

What was measured:
MDM = assay: Effect on IL-10 levels in LPS-stimulated primary human MDM at 0.01 uM after 16 hrs by cytometric bead array method; type: functional, cell-based
Method in brief: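 Blood monocytes isolated by dextran sedimentation and Nycoprep gradient, adherence-selected 1 h, differentiated with GM-CSF 10 ng/mL for 7 days plus IFNγ 10 ng/mL for last 48 h. Stimulated with LPS 100 ng/mL plus compound for 16 h; supernatant IL-10 and IL-12p70 measured by cytometric bead array flow cytometry.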

[1] = Metabolic stability in Sprague-Dawley rat liver microsomes assessed as compound remaining at 10 uM after 60 mins by HPLC analysis; type: ADME, microsome; conditions: read-out: Stability
[2] = target: Retinoic acid receptor beta (Homo sapiens) (UniProt P10826); assay: Transactivation of human GAL4-fused RARbeta ligand binding domain expressed in […] cells at 10 uM after 12 to 14 hrs by dual-glo luciferase reporter gene assay; type: cell-based
Method in brief: (§1)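 HEK293T cells in DMEM/10% FCS, Opti-MEM before Lipofectamine LTX transfection with pFR-Luc reporter, pRL-SV40 and pFA-CMV GAL4–LBD plasmid. 5 h later compound in 0.1% DMSO, Opti-MEM, overnight (12−14 h). Dual luciferase; firefly/renilla ×1000 = RLU, fold over DMSO control; triplicates, ≥3 independent repeats.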

[3] = target: T1, Bifunctional epoxide hydrolase 2 (Homo sapiens) (UniProt P34913); assay: Inhibition of sEH in human HuT-78 cells assessed as reduction in Pam3CSK4-stimulated TNFalpha release preincubated for 24 hrs followed by Pam3CSK4 addition measured after 18 hrs by ELISA; type: cell-based
T1 sequence (whole entry): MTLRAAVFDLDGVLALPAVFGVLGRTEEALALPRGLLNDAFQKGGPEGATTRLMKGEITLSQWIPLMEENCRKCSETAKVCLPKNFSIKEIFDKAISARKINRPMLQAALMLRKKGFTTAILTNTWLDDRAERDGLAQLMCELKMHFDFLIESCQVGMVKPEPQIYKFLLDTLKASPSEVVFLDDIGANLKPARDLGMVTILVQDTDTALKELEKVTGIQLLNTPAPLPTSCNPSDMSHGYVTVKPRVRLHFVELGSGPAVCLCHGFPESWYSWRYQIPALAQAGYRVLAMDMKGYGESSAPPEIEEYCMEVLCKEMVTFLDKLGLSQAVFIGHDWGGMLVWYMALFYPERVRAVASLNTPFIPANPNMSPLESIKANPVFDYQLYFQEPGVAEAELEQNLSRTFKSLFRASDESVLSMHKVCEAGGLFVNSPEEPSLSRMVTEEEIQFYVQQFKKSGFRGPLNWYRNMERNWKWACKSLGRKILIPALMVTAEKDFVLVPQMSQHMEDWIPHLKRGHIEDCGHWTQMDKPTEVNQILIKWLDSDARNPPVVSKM
Method in brief: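 HuT-78 cells in RPMI 1640 with 10% heat-inactivated FCS, 2.0 × 10^6 cells/well, exposed to compound (0.1% DMSO) for 24 h; medium then replaced with fresh compound plus Pam3CSK4 20 ng/mL for 18 h; supernatant TNFα measured by ELISA (absorbance 450 nm); each concentration repeated independently at least three times.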

[4] = target: Oxysterols receptor LXR-alpha (Homo sapiens) (UniProt Q13133); assay: Transactivation of human GAL4-fused LXRalpha ligand binding domain expressed in […] cells at 10 uM after 12 to 14 hrs by dual-glo luciferase reporter gene assay; type: cell-based; method in brief: as §1
[5] = target: T2, Bile acid receptor (Homo sapiens) (UniProt Q96RI1); assay: Transactivation of human FXR expressed in human HeLa cells co-expressing BSEP at 50 uM after 24 hrs by dual-glo luciferase reporter gene assay relative to GW4064; type: cell-based
T2 sequence (whole entry): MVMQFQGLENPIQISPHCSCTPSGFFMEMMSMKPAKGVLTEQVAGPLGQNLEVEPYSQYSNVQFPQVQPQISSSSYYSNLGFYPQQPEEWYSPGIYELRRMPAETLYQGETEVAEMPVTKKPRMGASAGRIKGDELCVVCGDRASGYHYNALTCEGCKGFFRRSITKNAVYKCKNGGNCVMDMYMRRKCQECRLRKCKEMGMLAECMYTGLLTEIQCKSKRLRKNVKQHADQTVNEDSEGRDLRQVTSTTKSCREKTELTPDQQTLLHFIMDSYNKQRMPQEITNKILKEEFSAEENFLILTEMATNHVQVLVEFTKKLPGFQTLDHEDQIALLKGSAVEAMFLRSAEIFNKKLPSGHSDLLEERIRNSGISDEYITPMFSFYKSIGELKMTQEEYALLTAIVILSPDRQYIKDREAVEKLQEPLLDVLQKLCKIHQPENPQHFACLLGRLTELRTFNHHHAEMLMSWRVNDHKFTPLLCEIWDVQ
Method in brief: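 HeLa cells in DMEM/10% FCS at 37 °C, 5% CO2; switched to 0.5% charcoal-stripped FCS before calcium phosphate co-transfection with pcDNA3-hFXR, pSG5-hRXR, BSEP promoter–firefly luciferase reporter and pRL-SV40 renilla. Compound in 0.1% DMSO, phenol red-free medium, 24 h.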

[6] = target: Nuclear receptor subfamily 1 group I member 2 (Homo sapiens, UniProt O75469); assay: Transactivation of human GAL4-fused PXR ligand binding domain expressed in […] cells at 10 uM after 12 to 14 hrs by dual-glo luciferase reporter gene assay; type: cell-based; method in brief: as §1
[7] = target: T3, Peroxisome proliferator-activated receptor gamma (Homo sapiens) (UniProt P37231); assay: Transactivation of PPARgamma in human HepG2 cells assessed as CD36 mRNA expression at 10 uM after 8 to 16 hrs by SYBR green based qRT-PCR analysis relative to DMSO control; type: cell-based
T3 sequence (whole entry): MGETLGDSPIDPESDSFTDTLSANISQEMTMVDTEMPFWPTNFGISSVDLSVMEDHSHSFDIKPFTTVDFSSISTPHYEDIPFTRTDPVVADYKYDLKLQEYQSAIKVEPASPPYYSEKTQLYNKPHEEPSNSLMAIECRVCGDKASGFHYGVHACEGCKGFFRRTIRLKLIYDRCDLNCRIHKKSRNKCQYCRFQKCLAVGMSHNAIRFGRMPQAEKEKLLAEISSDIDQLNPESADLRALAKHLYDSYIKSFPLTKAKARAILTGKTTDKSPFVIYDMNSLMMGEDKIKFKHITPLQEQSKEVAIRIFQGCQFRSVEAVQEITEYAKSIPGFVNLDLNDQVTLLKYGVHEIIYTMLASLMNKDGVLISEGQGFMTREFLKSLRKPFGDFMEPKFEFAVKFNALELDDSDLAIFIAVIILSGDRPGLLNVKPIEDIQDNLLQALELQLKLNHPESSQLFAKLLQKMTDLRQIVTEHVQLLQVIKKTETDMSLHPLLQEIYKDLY
Method in brief: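 HepG2 cells treated 8 or 16 h with compound or 0.1% DMSO, washed in cold PBS, RNA extracted; SYBR Green qRT-PCR in duplicate, ≥4 independent experiments (n = 3 for CD36/FAM3A). ΔΔCt method with GAPDH reference; expression as % of vehicle (100%). Pioglitazone 1 μM used as positive control for the PPARγ genes.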

[8] = target: T3, Peroxisome proliferator-activated receptor gamma (Homo sapiens); assay: Transactivation of human GAL4-fused PPARgamma ligand binding domain expressed in HEL293T cells at 10 uM after 12 to 14 hrs by dual-glo luciferase reporter gene assay relative to pioglitazone; type: cell-based

Sequence of Nuclear receptor subfamily 1 group I member 2 (O75469 whole entry, the tested form may be a part): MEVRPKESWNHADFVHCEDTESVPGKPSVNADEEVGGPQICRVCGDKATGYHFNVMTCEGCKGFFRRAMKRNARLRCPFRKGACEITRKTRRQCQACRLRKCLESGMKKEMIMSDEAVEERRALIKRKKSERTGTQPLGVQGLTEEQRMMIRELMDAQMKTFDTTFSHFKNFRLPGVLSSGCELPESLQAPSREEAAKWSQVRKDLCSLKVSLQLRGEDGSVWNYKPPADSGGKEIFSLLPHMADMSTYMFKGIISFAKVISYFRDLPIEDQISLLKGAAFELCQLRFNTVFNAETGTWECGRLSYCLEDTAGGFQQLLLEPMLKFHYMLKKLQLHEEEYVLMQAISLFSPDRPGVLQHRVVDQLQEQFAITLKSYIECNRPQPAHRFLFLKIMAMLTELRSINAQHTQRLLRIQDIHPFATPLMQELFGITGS
Sequence of Oxysterols receptor LXR-alpha (Homo sapiens) (Q13133 whole entry, the tested form may be a part): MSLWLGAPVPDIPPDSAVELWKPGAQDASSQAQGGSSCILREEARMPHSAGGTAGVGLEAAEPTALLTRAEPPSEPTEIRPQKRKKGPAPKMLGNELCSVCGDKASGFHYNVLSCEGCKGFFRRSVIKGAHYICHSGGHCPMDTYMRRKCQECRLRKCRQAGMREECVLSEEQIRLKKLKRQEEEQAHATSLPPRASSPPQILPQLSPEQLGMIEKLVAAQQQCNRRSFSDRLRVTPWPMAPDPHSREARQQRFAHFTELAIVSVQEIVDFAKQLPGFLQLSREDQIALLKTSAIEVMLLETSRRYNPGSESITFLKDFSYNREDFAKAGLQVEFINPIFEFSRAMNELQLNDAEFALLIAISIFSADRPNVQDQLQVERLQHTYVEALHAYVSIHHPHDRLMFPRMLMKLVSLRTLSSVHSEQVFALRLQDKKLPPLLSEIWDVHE
Sequence of Retinoic acid receptor beta (Homo sapiens) (P10826 whole entry, the tested form may be a part): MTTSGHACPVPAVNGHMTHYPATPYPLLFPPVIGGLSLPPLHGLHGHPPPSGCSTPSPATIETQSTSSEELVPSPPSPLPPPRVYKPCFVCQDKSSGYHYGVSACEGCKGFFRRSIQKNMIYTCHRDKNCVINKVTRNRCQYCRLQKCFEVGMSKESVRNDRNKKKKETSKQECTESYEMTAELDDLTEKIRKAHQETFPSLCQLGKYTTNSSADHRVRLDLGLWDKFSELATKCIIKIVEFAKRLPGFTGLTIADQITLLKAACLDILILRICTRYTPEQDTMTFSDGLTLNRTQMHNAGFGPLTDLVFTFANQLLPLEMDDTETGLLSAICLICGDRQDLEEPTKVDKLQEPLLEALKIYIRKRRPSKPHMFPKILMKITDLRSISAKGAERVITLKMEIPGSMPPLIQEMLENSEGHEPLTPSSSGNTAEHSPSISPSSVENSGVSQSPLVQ

CC(C)(C)c1ccc(C(=O)NCc2ccc(NS(C)(=O)=O)cc2Cl)cc1
Activity (MDM): inactive | remaining at 1 h, 10 µM [1]: > 50% | Activity [2]: inactive | inhibition [3]: Active | Activity [4]: inactive | Emax [5]: 35% | Activity [6]: Not Active | Activity [7]: 129% | Emax [8]: 30%
